Tests used:
[1] = Growth inhibition of human UACC62 cells; format: functional; conditions: UACC-62
[2] = system: CAKI-1; experiment: Growth inhibition of human CAKI-1 cells; format: functional
[3] = system: PC-3; experiment: Growth inhibition of human PC3 cells; format: functional
[4] = Growth inhibition of human NCI-ADR-RES cells; format: functional
[5] = Growth inhibition of human BT549 cells; format: functional
[6] = system: CCRF-CEM; experiment: Growth inhibition of human CCRF-CEM cells; format: functional
[7] = system: SW-620; experiment: Growth inhibition of human SW620 cells; format: functional
[8] = Growth inhibition of human OVCAR3 cells; format: functional; conditions: OVCAR-3
[9] = system: SK-MEL-2; experiment: Growth inhibition of human SK-MEL-2 cells; format: functional
[10] = Growth inhibition of human HCC2998 cells; format: functional; conditions: HCC 2998
[11] = system: KM12; experiment: Growth inhibition of human KM12 cells; format: functional
[12] = system: HL-60(TB); experiment: Growth inhibition of human HL-60(TB) cells; format: functional
[13] = system: M14; experiment: Growth inhibition of human M14 cells; format: functional
[14] = system: A498; experiment: Growth inhibition of human A498 cells; format: functional
[15] = system: SNB-75; experiment: Growth inhibition of human SNB75 cells; format: functional
[16] = system: U-251; experiment: Growth inhibition of human U251 cells; format: functional
[17] = system: NCI-H23; experiment: Growth inhibition of human NCI-H23 cells; format: functional
[18] = Cytotoxicity against human colon cancer cells assessed as cell growth at 10 uM relative to control; format: functional; conditions: Cancer cell lines, read-out: Activity
How it was run: (§1)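 Single-concentration screen against a panel of human cancer cell lines. Each value is the mean percent growth across the cell lines of that tumour subpanel.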

[19] = Cytotoxicity against human ovarian cancer cells assessed as cell growth at 10 uM relative to control; format: functional; conditions: Cancer cell lines, read-out: Activity; how it was run: as §1
[20] = system: T47D; experiment: Growth inhibition of human T47D cells; format: functional
[21] = system: NCI-H460; experiment: Growth inhibition of human NCI-H460 cells; format: functional
[22] = system: RPMI-8226; experiment: Growth inhibition of human RPMI8226 cells; format: functional
[23] = Cytotoxicity against human melanoma cells assessed as cell growth at 10 uM relative to control; format: functional; conditions: read-out: Activity; how it was run: as §1
[24] = Growth inhibition of human HCT15 cells; format: functional
[25] = system: 786-0; experiment: Growth inhibition of human 786-0 cells; format: functional
[26] = Cytotoxicity against human prostate cancer cells assessed as cell growth at 10 uM relative to control; format: functional; conditions: Cancer cell lines, read-out: Activity; how it was run: as §1
[27] = system: A549; experiment: Growth inhibition of human A549/ATCC cells; format: functional
[28] = system: K562; experiment: Growth inhibition of human K562 cells; format: functional
[29] = Growth inhibition of human UACC257 cells; format: functional
[30] = system: SK-MEL-28; experiment: Growth inhibition of human SK-MEL-28 cells; format: functional
[31] = Growth inhibition of human OVCAR5 cells; format: functional; conditions: OVCAR-5
[32] = system: HCT-116; experiment: Growth inhibition of human HCT116 cells; format: functional
[33] = Cytotoxicity against human NSCLC cells assessed as cell growth at 10 uM relative to control; format: functional; conditions: read-out: Activity; how it was run: as §1
[34] = system: MDA-MB-468; experiment: Growth inhibition of human MDA-MB-468 cells; format: functional
[35] = system: TK-10; experiment: Growth inhibition of human TK10 cells; format: functional
[36] = target: T1, Proteasome Macropain subunit MB1 (Homo sapiens) (UniProt P28074); experiment: Inhibition of chymotrypsin-like activity of 20S proteasome in human erythrocytes using Suc-Leu-Leu-Val-Tyr-AMC as substrate at 20 uM by fluorescence assay relative to control
T1 sequence (whole entry): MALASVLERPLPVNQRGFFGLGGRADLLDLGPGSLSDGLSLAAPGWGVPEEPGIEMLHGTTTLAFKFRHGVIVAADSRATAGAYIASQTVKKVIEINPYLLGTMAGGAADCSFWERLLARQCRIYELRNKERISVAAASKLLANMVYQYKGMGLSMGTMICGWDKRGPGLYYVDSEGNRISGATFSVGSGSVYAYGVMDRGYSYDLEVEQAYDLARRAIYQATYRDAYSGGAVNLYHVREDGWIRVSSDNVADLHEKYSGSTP
How it was run: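 Single inhibitor concentration, equivalent DMSO as negative control. AMC fluorescence read at ex 380/em 460 nm; percent inhibition of ChT-L activity.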

[37] = read-out: LC50 (the source's name)

CC(C)C[C@H](NC(=O)CCn1ccc2ccccc2c1=O)B(O)O
GI50 [1]: 4.29 µM
LC50 (concentration killing 50% of cells) [1]: > 100 µM
TGI [1]: 24.9 µM
GI50 [2]: 2.93 µM
TGI [2]: 27 µM
CC50 [2, 37]: > 100 µM
GI50 [3]: 5.77 µM
TGI [3]: > 100 µM
CC50 [3, 37]: > 100 µM
GI50 [4]: 67.1 µM
LC50 [4]: > 100 µM
TGI [4]: > 100 µM
GI50 ([5]; BT-549): 2.21 µM
TGI ([5]; BT-549): 17.1 µM
CC50 ([5]; BT-549, read-out: LC50 (the source's name)): > 100 µM
GI50 [6]: 2.02 µM
TGI [6]: 25.4 µM
CC50 [6, 37]: > 100 µM
GI50 [7]: 3 µM
LC50 [7]: 93.4 µM
TGI [7]: 12 µM
GI50 [8]: 1.97 µM
LC50 (concentration killing 50% of cells) [8]: 31.7 µM
TGI [8]: 5.66 µM
GI50 [9]: 3.58 µM
LC50 [9]: > 100 µM
TGI [9]: 32.5 µM
GI50 [10]: 6.08 µM
LC50 [10]: 66.4 µM
TGI [10]: 21.3 µM
GI50 [11]: 7.51 µM
LC50 [11]: > 100 µM
TGI [11]: 29.8 µM
GI50 [12]: 2.69 µM
TGI [12]: 49.5 µM
CC50 [12, 37]: > 100 µM
GI50 [13]: 4.23 µM
LC50 (concentration killing 50% of cells) [13]: > 100 µM
TGI [13]: > 100 µM
GI50 [14]: 1.22 µM
LC50 [14]: > 100 µM
TGI [14]: 4.79 µM
GI50 [15]: 2.94 µM
LC50 [15]: 93.4 µM
TGI [15]: 15.9 µM
GI50 [16]: 4.23 µM
TGI [16]: > 100 µM
CC50 [16, 37]: > 100 µM
GI50 [17]: 25.4 µM
TGI [17]: > 100 µM
CC50 [17, 37]: > 100 µM
growth at 10 µM [18]: 45.1%
growth at 10 µM [19]: 73.1%
GI50 [20]: 3.71 µM
TGI [20]: 29.3 µM
CC50 [20, 37]: > 100 µM
GI50 [21]: 13 µM
LC50 [21]: > 100 µM
TGI [21]: 56.2 µM
GI50 [22]: 1.06 µM
TGI [22]: 7.07 µM
CC50 [22, 37]: > 100 µM
growth at 10 µM [23]: 30.5%
GI50 ([24]; HCT-15): 9.57 µM
TGI ([24]; HCT-15): > 100 µM
CC50 ([24]; HCT-15, read-out: LC50 (the source's name)): > 100 µM
GI50 [25]: 4.76 µM
TGI [25]: > 100 µM
CC50 [25, 37]: > 100 µM
growth at 10 µM [26]: 57.8%
GI50 [27]: 8.41 µM
TGI [27]: > 100 µM
CC50 [27, 37]: > 100 µM
GI50 [28]: 4.97 µM
TGI [28]: > 100 µM
CC50 [28, 37]: > 100 µM
GI50 ([29]; UACC-257): 3.68 µM
TGI ([29]; UACC-257): 33.8 µM
CC50 ([29]; UACC-257, read-out: LC50 (the source's name)): > 100 µM
GI50 [30]: 3.27 µM
TGI [30]: > 100 µM
CC50 [30, 37]: > 100 µM
GI50 [31]: 18.8 µM
LC50 [31]: > 100 µM
TGI [31]: > 100 µM
GI50 [32]: 1.55 µM
LC50 [32]: > 100 µM
TGI [32]: 19.8 µM
growth at 10 µM [33]: 60.3%
GI50 [34]: 1.38 µM
TGI [34]: 7.08 µM
CC50 [34, 37]: > 100 µM
GI50 [35]: 2.93 µM
LC50 [35]: > 100 µM
TGI [35]: 9.8 µM
inhibition [36]: > 40%

From ChEMBL document CHEMBL3286129, “Optimization of peptidomimetic boronates bearing a P3 bicyclic scaffold as proteasome inhibitors” (Eur J Med Chem, 2014)
